The source made the active and inactive calls. The rule behind the calls is not given here.
test system: Mus musculus; test: Inhibition of LPS-stimulated NF-kappaB activation in transgenic FVB mouse assessed as decrease in NF-kappaB activity at 50 mg/kg, po QD for 3 days before LPS challenge measured after 3 hrs by bioluminescence based luciferase reporter gene assay relative to control; type: functional; design: scale not given: the % may be the effect or the level left; settings: not given

| Compound | Activity [%] |
| --- | --- |
| CC(=O)c1ccc(-n2c(-c3cc(-c4ccncc4)c(N4CCOCC4)s3)nc3ccccc3c2=O)cc1 | 43 |

test system: TCC-SUP; test: Cytotoxicity against human TCCSUP cells; type: functional, cell-based; settings: not given

| Compound | Activity |
| --- | --- |
| CC(=O)c1ccc(-n2c(-c3cc(-c4ccncc4)c(N4CCOCC4)s3)nc3ccccc3c2=O)cc1 | Active |

test system: Rattus norvegicus; test: Antiinflammatory activity against carrageenan-induced paw edema in Sprague-Dawley rat assessed as reduction in paw volume at 50 mg/kg, po dosed 1 hr before carrageenan challenge measured after 3 hrs by plethysmometry; type: functional; design: scale not given: the % may be the effect or the level left; settings: not given

| Compound | Activity [%] |
| --- | --- |
| CC(=O)c1ccc(-n2c(-c3cc(-c4ccncc4)c(N4CCOCC4)s3)nc3ccccc3c2=O)cc1 | 81 |
| O=c1c2ccccc2nc(-c2cc(-c3ccncc3)c(N3CCOCC3)s2)n1-c1ccc(Cl)cc1 | 52 |
| Cc1ccccc1-n1c(-c2cc(-c3ccncc3)c(N3CCOCC3)s2)nc2ccccc2c1=O | 51 |
| COc1ccccc1-n1c(-c2cc(-c3ccc(S(C)(=O)=O)cc3)c(N3CCOCC3)s2)nc2ccccc2c1=O | 63 |
| COc1ccc(-n2c(-c3cc(-c4ccc(S(C)(=O)=O)cc4)c(N4CCOCC4)s3)nc3ccccc3c2=O)cc1 | 53 |
| O=c1c2ccccc2nc(-c2cc(-c3ccncc3)c(N3CCOCC3)s2)n1-c1ccccc1Cl | 43 |
| COc1ccccc1-n1c(-c2cc(-c3ccncc3)c(N3CCOCC3)s2)nc2ccccc2c1=O | 42 |

test system: HEK293; test: Cytotoxicity against TNF-alpha-stimulated HEK293 cells at 10 uM treated 24 hrs before TNFalpha challenge measured after 20 to 24 hrs; type: cell-based; settings: human, hek293, 10 µM

| Compound | Activity |
| --- | --- |
| CSc1ccc(-c2cc(-c3nc4ccccc4c(=O)n3-c3ccc(C)cc3)sc2N2CCOCC2)cc1 | Non-toxic |
| CC(=O)c1ccc(-n2c(-c3cc(-c4ccncc4)c(N4CCOCC4)s3)nc3ccccc3c2=O)cc1 | Non-toxic |
| CC(=O)Nc1ccc(-c2cc(-c3nc4ccccc4c(=O)n3-c3ccc(C)cc3)sc2N2CCOCC2)cc1 | Non-toxic |
| CS(=O)(=O)c1ccc(-c2cc(-c3nc4ccccc4c(=O)n3-c3ccccc3)sc2N2CCOCC2)cc1 | Non-toxic |
| O=c1c2ccccc2nc(-c2cc(-c3ccncc3)c(N3CCOCC3)s2)n1-c1ccc(Cl)cc1 | Non-toxic |
| CSc1ccc(-c2cc(-c3nc4ccccc4c(=O)n3-c3ccccc3)sc2N2CCOCC2)cc1 | Non-toxic |
| CC(=O)c1ccc(-n2c(-c3cc(-c4ccc(S(C)(=O)=O)cc4)c(N4CCOCC4)s3)nc3ccccc3c2=O)cc1 | Non-toxic |
| Cc1ccccc1-n1c(-c2cc(-c3ccc(Cl)cc3)c(N3CCOCC3)s2)nc2ccccc2c1=O | Non-toxic |
| Cc1ccccc1-n1c(-c2cc(-c3ccccc3)c(N3CCOCC3)s2)nc2ccccc2c1=O | Non-toxic |
| Cc1cccc(-n2c(-c3cc(-c4ccncc4)c(N4CCOCC4)s3)nc3ccccc3c2=O)c1 | Non-toxic |
| Cc1ccc(-n2c(-c3cc(-c4ccncc4)c(N4CCOCC4)s3)nc3ccccc3c2=O)cc1 | Non-toxic |
| CSc1ccc(-c2cc(-c3nc4ccccc4c(=O)n3-c3cccc(C)c3)sc2N2CCOCC2)cc1 | Non-toxic |
| O=c1c2ccccc2nc(-c2cc(-c3ccncc3)c(N3CCOCC3)s2)n1-c1ccccc1 | Non-toxic |
| Cc1ccccc1-n1c(-c2cc(-c3ccncc3)c(N3CCOCC3)s2)nc2ccccc2c1=O | Non-toxic |
| COc1ccccc1-n1c(-c2cc(-c3ccc(S(C)(=O)=O)cc3)c(N3CCOCC3)s2)nc2ccccc2c1=O | Non-toxic |
| COc1ccc(-n2c(-c3cc(-c4ccc(S(C)(=O)=O)cc4)c(N4CCOCC4)s3)nc3ccccc3c2=O)cc1 | Non-toxic |
| O=c1c2ccccc2nc(-c2cc(-c3ccncc3)c(N3CCOCC3)s2)n1-c1ccccc1Cl | Non-toxic |
| COc1ccccc1-n1c(-c2cc(-c3ccncc3)c(N3CCOCC3)s2)nc2ccccc2c1=O | Non-toxic |

molecular target: Transcription factor Jun (Homo sapiens) (UniProt P05412); test: Inhibition of AP-1 expressed in HEK293 cells assessed as PMA-stimulated transcriptional activation at 10 uM treated 24 hrs before PMA challenge measured after 20 to 24 hrs by luciferase reporter gene assay; type: cell-based; settings: not given
Procedure, shortened: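 HEK-293 cells stably carrying a minimal-promoter luciferase construct with tandem AP-1 elements (TGACTAA) were plated at 5 × 10⁴ cells/well and held 24 h at 37 °C in 5% CO₂. Compounds in 0.1% DMSO (10 µM–1 nM) were added to replicate wells for 24 h. Cells were then stimulated with PMA for 20–24 h and read with Bright-Glo luminescence. Mean RLU was normalized to the maximal control; IC50 came from a six-point dose response.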

Sequence of Transcription factor Jun (Homo sapiens) (P05412 whole entry): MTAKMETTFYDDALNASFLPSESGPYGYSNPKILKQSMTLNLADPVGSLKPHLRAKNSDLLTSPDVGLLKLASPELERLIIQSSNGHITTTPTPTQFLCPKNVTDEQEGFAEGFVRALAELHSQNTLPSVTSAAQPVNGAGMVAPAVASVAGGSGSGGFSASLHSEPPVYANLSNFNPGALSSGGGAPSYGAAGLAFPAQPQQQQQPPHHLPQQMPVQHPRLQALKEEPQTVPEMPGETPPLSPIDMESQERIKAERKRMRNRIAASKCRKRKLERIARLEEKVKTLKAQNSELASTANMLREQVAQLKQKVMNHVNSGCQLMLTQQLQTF

| Compound | inhibition [%] |
| --- | --- |
| CSc1ccc(-c2cc(-c3nc4ccccc4c(=O)n3-c3ccc(C)cc3)sc2N2CCOCC2)cc1 | 16 |
| CC(=O)c1ccc(-n2c(-c3cc(-c4ccncc4)c(N4CCOCC4)s3)nc3ccccc3c2=O)cc1 | 84 |
| CC(=O)Nc1ccc(-c2cc(-c3nc4ccccc4c(=O)n3-c3ccc(C)cc3)sc2N2CCOCC2)cc1 | 35 |
| CS(=O)(=O)c1ccc(-c2cc(-c3nc4ccccc4c(=O)n3-c3ccccc3)sc2N2CCOCC2)cc1 | 28 |
| O=c1c2ccccc2nc(-c2cc(-c3ccncc3)c(N3CCOCC3)s2)n1-c1ccc(Cl)cc1 | 32 |
| CSc1ccc(-c2cc(-c3nc4ccccc4c(=O)n3-c3ccccc3)sc2N2CCOCC2)cc1 | 0 |
| CC(=O)c1ccc(-n2c(-c3cc(-c4ccc(S(C)(=O)=O)cc4)c(N4CCOCC4)s3)nc3ccccc3c2=O)cc1 | 31 |
| Cc1ccccc1-n1c(-c2cc(-c3ccc(Cl)cc3)c(N3CCOCC3)s2)nc2ccccc2c1=O | 32 |
| Cc1ccccc1-n1c(-c2cc(-c3ccccc3)c(N3CCOCC3)s2)nc2ccccc2c1=O | 27 |
| Cc1cccc(-n2c(-c3cc(-c4ccncc4)c(N4CCOCC4)s3)nc3ccccc3c2=O)c1 | 35 |
| Cc1ccc(-n2c(-c3cc(-c4ccncc4)c(N4CCOCC4)s3)nc3ccccc3c2=O)cc1 | 29 |
| CSc1ccc(-c2cc(-c3nc4ccccc4c(=O)n3-c3cccc(C)c3)sc2N2CCOCC2)cc1 | 14 |
| O=c1c2ccccc2nc(-c2cc(-c3ccncc3)c(N3CCOCC3)s2)n1-c1ccccc1 | 38 |
| Cc1ccccc1-n1c(-c2cc(-c3ccncc3)c(N3CCOCC3)s2)nc2ccccc2c1=O | 0 |
| COc1ccccc1-n1c(-c2cc(-c3ccc(S(C)(=O)=O)cc3)c(N3CCOCC3)s2)nc2ccccc2c1=O | 33 |
| COc1ccc(-n2c(-c3cc(-c4ccc(S(C)(=O)=O)cc4)c(N4CCOCC4)s3)nc3ccccc3c2=O)cc1 | 10 |
| O=c1c2ccccc2nc(-c2cc(-c3ccncc3)c(N3CCOCC3)s2)n1-c1ccccc1Cl | 35 |
| COc1ccccc1-n1c(-c2cc(-c3ccncc3)c(N3CCOCC3)s2)nc2ccccc2c1=O | 33 |

test system: LNCaP; test: Cytotoxicity against human LNCAP cells; type: functional, cell-based; settings: not given

| Compound | Activity |
| --- | --- |
| CC(=O)c1ccc(-n2c(-c3cc(-c4ccncc4)c(N4CCOCC4)s3)nc3ccccc3c2=O)cc1 | Active |

test system: HEK293; test: Inhibition of NF-kappaB expressed in HEK293 cells assessed as inhibition of TNF-alpha-stimulated transcriptional activation at 10 uM treated 24 hrs before TNFalpha challenge measured after 20 to 24 hrs by luciferase reporter gene assay; type: cell-based; settings: not given
Procedure, shortened: (§1)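 Compounds in 0.1% DMSO (10 µM–1 nM) were added to replicate wells for 24 h. Cells were then stimulated with TNF-α for 20–24 h and read with Bright-Glo luciferase. Mean RLU was normalized to the maximal control; IC50 came from a six-point dose response.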

| Compound | inhibition [%] |
| --- | --- |
| CSc1ccc(-c2cc(-c3nc4ccccc4c(=O)n3-c3ccc(C)cc3)sc2N2CCOCC2)cc1 | 22 |
| CC(=O)c1ccc(-n2c(-c3cc(-c4ccncc4)c(N4CCOCC4)s3)nc3ccccc3c2=O)cc1 | 66 |
| CC(=O)Nc1ccc(-c2cc(-c3nc4ccccc4c(=O)n3-c3ccc(C)cc3)sc2N2CCOCC2)cc1 | 4 |
| CS(=O)(=O)c1ccc(-c2cc(-c3nc4ccccc4c(=O)n3-c3ccccc3)sc2N2CCOCC2)cc1 | 9 |
| O=c1c2ccccc2nc(-c2cc(-c3ccncc3)c(N3CCOCC3)s2)n1-c1ccc(Cl)cc1 | 68 |
| CSc1ccc(-c2cc(-c3nc4ccccc4c(=O)n3-c3ccccc3)sc2N2CCOCC2)cc1 | 0 |
| CC(=O)c1ccc(-n2c(-c3cc(-c4ccc(S(C)(=O)=O)cc4)c(N4CCOCC4)s3)nc3ccccc3c2=O)cc1 | 46 |
| Cc1ccccc1-n1c(-c2cc(-c3ccc(Cl)cc3)c(N3CCOCC3)s2)nc2ccccc2c1=O | 1 |
| Cc1ccccc1-n1c(-c2cc(-c3ccccc3)c(N3CCOCC3)s2)nc2ccccc2c1=O | 23 |
| Cc1cccc(-n2c(-c3cc(-c4ccncc4)c(N4CCOCC4)s3)nc3ccccc3c2=O)c1 | 42 |
| Cc1ccc(-n2c(-c3cc(-c4ccncc4)c(N4CCOCC4)s3)nc3ccccc3c2=O)cc1 | 26 |
| CSc1ccc(-c2cc(-c3nc4ccccc4c(=O)n3-c3cccc(C)c3)sc2N2CCOCC2)cc1 | 11 |
| O=c1c2ccccc2nc(-c2cc(-c3ccncc3)c(N3CCOCC3)s2)n1-c1ccccc1 | 30 |
| Cc1ccccc1-n1c(-c2cc(-c3ccncc3)c(N3CCOCC3)s2)nc2ccccc2c1=O | 53 |
| COc1ccccc1-n1c(-c2cc(-c3ccc(S(C)(=O)=O)cc3)c(N3CCOCC3)s2)nc2ccccc2c1=O | 55 |
| COc1ccc(-n2c(-c3cc(-c4ccc(S(C)(=O)=O)cc4)c(N4CCOCC4)s3)nc3ccccc3c2=O)cc1 | 60 |
| O=c1c2ccccc2nc(-c2cc(-c3ccncc3)c(N3CCOCC3)s2)n1-c1ccccc1Cl | 80 |
| COc1ccccc1-n1c(-c2cc(-c3ccncc3)c(N3CCOCC3)s2)nc2ccccc2c1=O | 55 |

test system: PC-3; test: Cytotoxicity against human PC3 cells; type: functional, cell-based; settings: not given

| Compound | Activity |
| --- | --- |
| CC(=O)c1ccc(-n2c(-c3cc(-c4ccncc4)c(N4CCOCC4)s3)nc3ccccc3c2=O)cc1 | Active |

test system: not listed separately; test: Inhibition of NF-kappaB expressed in HEK293 cells assessed as inhibition of TNF-alpha-stimulated transcriptional activation treated 24 hrs before TNFalpha challenge measured after 20 to 24 hrs by luciferase reporter gene assay; type: cell-based; settings: not given; procedure, shortened: as §1

| Compound | IC50 [µM] |
| --- | --- |
| CC(=O)c1ccc(-n2c(-c3cc(-c4ccncc4)c(N4CCOCC4)s3)nc3ccccc3c2=O)cc1 | 10 |
| O=c1c2ccccc2nc(-c2cc(-c3ccncc3)c(N3CCOCC3)s2)n1-c1ccc(Cl)cc1 | 11.4 |
| Cc1ccccc1-n1c(-c2cc(-c3ccncc3)c(N3CCOCC3)s2)nc2ccccc2c1=O | 7.1 |
| COc1ccccc1-n1c(-c2cc(-c3ccc(S(C)(=O)=O)cc3)c(N3CCOCC3)s2)nc2ccccc2c1=O | 9.2 |
| COc1ccc(-n2c(-c3cc(-c4ccc(S(C)(=O)=O)cc4)c(N4CCOCC4)s3)nc3ccccc3c2=O)cc1 | 26 |
| O=c1c2ccccc2nc(-c2cc(-c3ccncc3)c(N3CCOCC3)s2)n1-c1ccccc1Cl | 10.3 |
| COc1ccccc1-n1c(-c2cc(-c3ccncc3)c(N3CCOCC3)s2)nc2ccccc2c1=O | 12.2 |
